For data set [1], the species on record is Rattus norvegicus. The data set can be described thus: Mutagenic activity (Ames Salmonella Test) in the presence of rat liver S-9 fraction in TA-98 strain at aconc. of 1000 ug. The format is functional. An outline of the steps:
(§1)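 Male Sprague-Dawley rats received Arochlor 1254 (500 mg/kg in corn oil) and were killed 48 h later. Liver 9000g supernatant (1.0 mg protein, PBS-diluted, filtered) plus NADPH (1 mg/plate) went into histidine/biotin-supplemented top agar with overnight TA-98 or TA-100 culture. Compound in Me2SO was added last, with Me2SO as control. His+ revertants were counted after 40 h at 37 °C in the dark, averaging ≥2 plates.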

The species entered for data set [2] is Rattus norvegicus. The experiment in a line: Mutagenic activity (Ames Salmonella Test) in the presence of rat liver S-9 fraction in TA-100 strain. The format is functional. An outline of the steps: (§2)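 Liver 9000g supernatant (1.0 mg protein, PBS-diluted, filtered) plus NADPH (1 mg/plate) went into histidine/biotin-supplemented top agar with overnight TA-98 or TA-100 culture. Compound in Me2SO was added last, with Me2SO as control. His+ revertants were counted after 40 h at 37 °C in the dark, averaging ≥2 plates.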

For data set [3], the species on record is Rattus norvegicus. The data set can be described thus: Mutagenic activity (Ames Salmonella Test) in the presence of rat liver S-9 fraction in TA-100 strain at a conc. of 1000 ug. It counts as functional. Put shortly:
as §2

Data set [4] is filed under the species Rattus norvegicus. The experiment in a line: Mutagenic activity (Ames Salmonella Test) in the presence of rat liver S-9 fraction in TA-98 strain. It counts as functional. Put shortly:
as §2

For data set [5], the species on record is Rattus norvegicus. The data set can be described thus: Toxicity (Ames Salmonella Test) in the presence of rat liver S-9 fraction in TA-100 strain (4*10e7 dilution). The format is organism-based. An outline of the steps:
(§3)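 TA-100 bacteria are exposed to varying compound concentrations for 30 min at 37 °C. They are then diluted to about 10³ bacteria/mL and plated on histidine-enriched (4.5 mM) agar. Surviving colonies are counted.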

For data set [6], the species on record is Rattus norvegicus. The data set can be described thus: Toxicity (Ames Salmonella Test) in the presence of rat liver S-9 fraction in TA-100 strain at a conc. of 1000 ug (4*10e6 dilution). The format is organism-based. Put shortly: as §3
Data set [7] is filed under the species Rattus norvegicus. The data set can be described thus: Toxicity (Ames Salmonella Test) in the presence of rat liver S-9 fraction in TA-100 strain (4*10e6 dilution). The format is organism-based. Put shortly:
as §3

Data set [8] is filed under the species Rattus norvegicus. The experiment in a line: Mutagenic activity (Ames Salmonella Test) in the presence of rat liver S-9 fraction in TA-98 strain at a conc. of 1000 ug. The format is functional. An outline of the steps: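 Plate-incorporation reversion assay in TA-98 from an overnight nutrient-broth culture (2–3 × 10⁹ bacteria/mL). The compound is in Me₂SO, added last to top agar at 45 °C. NADPH 1 mg/plate. His⁺ revertants are counted after 40 h at 37 °C in the dark.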

The species entered for data set [9] is Rattus norvegicus. The experiment in a line: Toxicity (Ames Salmonella Test) in the presence of rat liver S-9 fraction in TA-100 strain at a conc. of 500 ug (4*10e6 dilution). It counts as organism-based. Put shortly:
as §3

The species entered for data set [10] is Rattus norvegicus. The experiment in a line: Toxicity (Ames Salmonella Test) in the presence of rat liver S-9 fraction in TA-100 strain at a conc. of 500 ug (4*10e7 dilution). The format is organism-based. An outline of the steps:
as §3

The species entered for data set [11] is Rattus norvegicus. The data set can be described thus: Mutagenic activity (Ames Salmonella Test) in the presence of rat liver S-9 fraction in TA-98 strain at a conc. of 500 ug. The format is functional. Put shortly:
as §1

The species entered for data set [12] is Rattus norvegicus. The data set can be described thus: Mutagenic activity (Ames Salmonella Test) in the presence of rat liver S-9 fraction in TA-100 strain at a conc. of 500 ug. It counts as functional. Put shortly:
as §1

Experimental findings from ChEMBL document CHEMBL1122457, “Derivatives of beta-adrenergic antagonists. N-Nitrosopropranolol and N-hydroxypropranolol and its aldonitrone” (J Med Chem, 1983) are described below.

With `CC(C)N(O)CC(O)COc1cccc2ccccc12.O=C(O)C(=O)O` (stereo unspecified), the Mutagenicity turned out to be 20 in the data set listed under Rattus norvegicus [1], 143 in the data set filed under Rattus norvegicus [2], 61 in the data set filed under Rattus norvegicus [3] and 18 in the data set listed under Rattus norvegicus [4]. Further, the Toxicity in the data set filed under Rattus norvegicus [5] is reported as 18; in the data set listed under Rattus norvegicus [6], 60; in the data set filed under Rattus norvegicus [7], 165.
As to `CC(C)/[N+]([O-])=C/C(O)COc1cccc2ccccc12` (stereo unspecified), the Mutagenicity is recorded as 162 in the data set filed under Rattus norvegicus [2] and 18 in the data set filed under Rattus norvegicus [4]. Besides, in the data set listed under Rattus norvegicus [7], the Toxicity is 232.
Take `CC(C)N(CC(O)COc1cccc2ccccc12)N=O` (stereo unspecified): the Mutagenicity in the data set filed under Rattus norvegicus [2] worked out at 137; in the data set filed under Rattus norvegicus [3], 131; in the data set filed under Rattus norvegicus [4], 14; in the data set listed under Rattus norvegicus [8] it was 13. Moreover, the Toxicity in the data set filed under Rattus norvegicus [5] was 25; in the data set filed under Rattus norvegicus [7], 255.
Consider `Br.CC(C)N(O)CC(O)COc1cccc2ccccc12` (stereo unspecified), for which the values for the Toxicity in the data set listed under Rattus norvegicus [9], in the data set listed under Rattus norvegicus [10] and in the data set listed under Rattus norvegicus [6] were 265, 28 and 183, respectively. For the same compound, the Mutagenicity is 134 in the data set filed under Rattus norvegicus [3], 12 in the data set listed under Rattus norvegicus [11], 117 in the data set listed under Rattus norvegicus [12] and 8 in the data set listed under Rattus norvegicus [8].
On to `CC(C)NO` [ISOPROPYLHYDROXYLAMINE], for which the Mutagenicity in the data set listed under Rattus norvegicus [2] worked out at 150; in the data set listed under Rattus norvegicus [4] it was 18. For the same compound, the Toxicity in the data set listed under Rattus norvegicus [7] turned out to be 230.
